Laboratory results: ChEMBL document CHEMBL1158739, “Chemical constituents of the fruits of Morinda citrifolia (Noni) and their antioxidant activity” (J Nat Prod, 2005)

Columns and labels:
[1] = system: Radical scavenging activity; experiment: Antioxidant activity assessed as DPPH radical scavenging activity after 30 mins; assay type: functional
Method in brief: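 Samples in DMSO were plated in triplicate with 200 µM DPPH in EtOH, 37 °C, 30 min, dark, and absorbance read at 515 nm. Percent scavenging was taken against the DMSO control, with gallic acid as positive control. Screening was at 200 µg/mL final, and actives were retested at 2.5–20 µg/mL. IC50 came from linear regression extrapolation.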

[2] = Antioxidant activity assessed as 3-morpholinosydnonimine-derived peroxynitrite free radical scavenging activity after 5 mins
[3] = Antioxidant activity assessed as authentic peroxynitrite free radical scavenging activity after 5 mins
[4] = Antioxidant activity assessed as authentic peroxynitrite free radical scavenging activity […]; assay type: functional
Method in brief: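 Authentic peroxynitrite (10 µM, in 0.3 N NaOH) oxidizing dihydrorhodamine 123, working solution 5 µM. Buffer was nitrogen-purged 50 mM Na2HPO4, 50 mM NaH2PO4, 90 mM NaCl and 5 mM KCl with 5 mM DTPA. Room temperature, fluorescence at ex 485/em 530 nm; background and final intensities read 5 min after treatment.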

[5] = Antioxidant activity assessed as 3-morpholinosydnonimine-derived peroxynitrite free radical scavenging activity […]; assay type: functional
Method in brief: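 Peroxynitrite was generated from SIN-1 (10 µM) and measured as oxidation of dihydrorhodamine 123, working solution 5 µM. Buffer was nitrogen-purged 50 mM Na2HPO4, 50 mM NaH2PO4, 90 mM NaCl and 5 mM KCl with 5 mM DTPA. Run at room temperature, fluorescence read at ex 485/em 530 nm; background and final intensities taken 5 min after treatment.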

Structure (SMILES) | IC50 [1] [µM] | IC50 [2] [µM] | IC50 [3] [µM] | IC50 [4] [µM] | IC50 [5] [µM]
CC(=O)OCC1=C[C@@H]2OC(=O)C3=CO[C@@H](O[C@@H]4O[C@H](CO)[C@@H](O)[C@H](O)[C@H]4O)[C@H]1[C@@H]32 [ASPERULOSIDE] | > 30 | > 30 | > 30 |  | 
OC[C@H]1OC(O)[C@H](O)[C@@H](O)[C@@H]1O (stereo not given in full) [DEXTROSE] | > 30 | > 30 | > 30 |  | 
COC(=O)C1=CO[C@@H](O[C@@H]2O[C@H](CO)[C@@H](O)[C@H](O)[C@H]2O)C2C1[C@@H]1O[C@@H]1[C@]21O[C@H]1O (single isomer, unassigned; epimer a) [CITRIFOLININ B EPIMER A] | > 30 | > 30 | > 30 |  | 
COC(=O)C1=CO[C@@H](O[C@@H]2O[C@H](CO)[C@@H](O)[C@H](O)[C@H]2O)[C@@H]2[C@@H](CO)C[C@H](O)[C@H]12 | > 30 |  |  | > 30 | > 30
CC(=O)OCC1=C[C@H](O)[C@@H]2C(C(=O)O)=CO[C@@H](O[C@H]3O[C@@H](CO)[C@H](O)[C@@H](O)[C@@H]3O)[C@H]12 [ASPERULOSIDIC ACID] | > 30 | > 30 | > 30 |  | 
Nc1ccn([C@@H]2O[C@H](CO)[C@@H](O)[C@H]2O)c(=O)n1 [CYTIDINE] | > 30 | > 30 | > 30 |  | 
CO[C@]1(CO)O[C@H](CO)[C@@H](O)[C@@H]1O | > 30 | > 30 | > 30 |  | 
O=C/C=C/c1ccc2c(c1)O[C@@H](CO)[C@H](c1ccc(O)c(O)c1)O2 [AMERICANIN A] | 16.9 |  |  |  | 
C[C@@H]1O[C@@H](OC[C@H]2O[C@@H](Oc3c(-c4ccc(O)cc4)oc4cc(O)cc(O)c4c3=O)[C@H](O)[C@@H](O)[C@@H]2O)[C@H](O)[C@H](O)[C@H]1O [NICOTIFLOROSIDE] | > 30 | > 30 | > 30 |  | 
O=C1O[C@H]2C=C(CO)[C@H]3[C@H](O[C@@H]4O[C@H](CO)[C@@H](O)[C@H](O)[C@H]4O)OC=C1[C@H]32 [DEACETYLASPERULOSIDE] | > 30 | > 30 | > 30 |  | 
CC[C@H](CC[C@@H](C)[C@H]1CC[C@H]2[C@@H]3CC=C4C[C@@H](O[C@@H]5O[C@H](CO)[C@@H](O)[C@H](O)[C@H]5O)CC[C@]4(C)[C@H]3CC[C@]12C)C(C)C [SITOGLUSIDE] | > 30 | > 30 | > 30 |  | 
CO[C@@]1(CO)O[C@H](CO)[C@@H](O)[C@@H]1O | > 30 | > 30 | > 30 |  | 
OC[C@@H](O)[C@@H](O)[C@H](O)[C@H](O)CO [MANNITOL] | > 30 | > 30 | > 30 |  | 
O=C(O)c1cc(O)c(O)c(O)c1 [GALLIC ACID] | 2.7 |  |  |  | 
COC(=O)C1=CO[C@@H](O[C@@H]2O[C@H](CO)[C@@H](O)[C@H](O)[C@H]2O)C2C1[C@@H]1O[C@@H]1[C@]21O[C@@H]1O (stereo not given in full) [CITRIFOLININ B EPIMER B] | > 30 | > 30 | > 30 |  | 
O=C1O[C@H]2C=C(CO)[C@@H](CO)[C@H]2[C@@H]1CO [BORRERIAGENIN] | > 30 | > 30 | > 30 |  | 
COC(=O)C1=CO[C@@H](O[C@@H]2O[C@H](CO)[C@@H](O)[C@H](O)[C@H]2O)[C@H]2[C@@H]1[C@@H]1O[C@@H]1[C@@]2(O)CO | > 30 | > 30 | > 30 |  | 
COC(=O)C1=CO[C@@H](O[C@@H]2O[C@H](CO)[C@@H](O)[C@H](O)[C@H]2O)[C@H]2[C@@H]1C=C[C@@]21C=C(C(=O)c2ccc(O)c(OC)c2)C(=O)O1 [DEHYDROMETHOXYGAERTNEROSIDE] | > 30 | > 30 | > 30 |  | 
